Measurements reported in the RNAGym collection of RNA variant scans (doi:10.1038/nmeth.2970).

B1: NELF-E aptamer (parent)
chain: CCCAACGACUGCCGAGCGAGAUUACGCUUGAGCGCCCCACUGAGGAUGCCCACGGGCGAUUGGGGCACGG

Variants of: B1
Assay: HiTS-RAP
Settings: with NELF-E (Drosophila)
Outline: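 Kd came from weighted Hill fits to the first binding curve, with intensities normalised to sequencing intensity and averaged per sequence, keeping only fits whose variance was below 1,000,000. That curve was imaged on an Illumina GAIIx flowcell, where sequenced aptamer DNA templates with a T7 promoter and ter site had been transcribed in situ by T7 RNA polymerase and halted by GST-Tus (30 minutes, 37°C). Before each image, clusters equilibrated for 30 minutes at room temperature with NELF-E-mOrange at 0.064 to 1000 nM in HEPES binding buffer.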

Variant	Kd
C17G U29C	4.96 nM
C17G U29G	4.86 nM
A21C	5.33 nM
A21U	5.14 nM
A21G	5.04 nM
G18A A24G	5.85 nM
G18U U29G	7.47 nM
A15U C57U	14.3 nM
A15U G16U	8.03 nM
C17G A24G	5.52 nM
U22G G64C	6.91 nM
U22G G64U	6.37 nM
U22G G64A	8.7 nM
U22G C25G	5.5 nM
U22G C25U	6.29 nM
C17G G18U	6.33 nM
C17G G18A	6.63 nM
C17G G18C	6.41 nM
A19G C33U	7.36 nM
A15U G34A	11.8 nM
G16U C25G	7.48 nM
G20U U41G	6.33 nM
U22G C50A	19.3 nM
U22G C50U	12.9 nM

Variant	Kd
U22G C50G	7.97 nM
A15U A67G	4.18 nM
C17G G26A	5.44 nM
C17G G64A	6.78 nM
G18A U41G	4.87 nM
C17G G62A	28.8 nM
U22C U47A	10.5 nM
G16U U28G	6.45 nM
A19G G34A	6.47 nM
A15U U41G	6.49 nM
A15U U41C	82.7 nM
U22A U23G	5.34 nM
G16U C37U	21.9 nM
A19G C25U	6.25 nM
A19G C25G	5.29 nM
U22G G54A	12.1 nM
U22G G54U	7.13 nM
U22G G56A	8.77 nM
U22G G56U	5.99 nM
A21U U23G	6.73 nM
A15G U29G	5.98 nM
A19G C57U	4.99 nM
C17G C33U	5.64 nM
G16U A31G	8.32 nM

Variant	Kd
G16U A31U	6.75 nM
C17G G55A	7.03 nM
C17G G55U	7.51 nM
G16U G34A	9.22 nM
U22C U23G	5 nM
U22G G48A	9.21 nM
U22G G48U	9.66 nM
A19G A46G	20.6 nM
G20U A21G	5.12 nM
A19G A59G	36.8 nM
G18U A19G	6.31 nM
A15U G20U	7.81 nM
A21G U41G	6.21 nM
G20U U23G	6.37 nM
A15G C17G	5.93 nM
A19U U22G	6 nM
G16U G64A	7.51 nM
A21G U22G	5.72 nM
C17G G63U	10.3 nM
G16U A39G	8.49 nM
G16U A39U	23.5 nM
A19G C66U	5.18 nM
A19G A21G	6.58 nM
A21G A46G	39.1 nM

Variant	Kd
A19G C53U	4.21 nM
G16U A52G	4.81 nM
G16U A52U	19.7 nM
G18U A24G	5.98 nM
C17G G20A	5.92 nM
C17G G20U	6.58 nM
A15G A24G	6.12 nM
C17G U23G	5.45 nM
G16U A21U	6.82 nM
G16U A21G	5.22 nM
A19G U47G	7.16 nM
G16U G26U	7.33 nM
G16U G26A	4.92 nM
A19G A39G	9.35 nM
A19G A39U	31.1 nM
A15U	5.65 nM
A21G U29G	5.79 nM
U22G G45U	7.63 nM
U22G G45A	74.7 nM
C17G C50U	15.9 nM
G20U U22G	6.52 nM
A21G A59U	73 nM
A19U U41G	4.74 nM
C17U G54A	11.6 nM

Variant	Kd
C17G U28C	8.7 nM
C17G U28G	6.4 nM
U22G A24G	5.62 nM
U22G A24U	7.45 nM
G16A U22G	6.17 nM
U22G A59U	97.1 nM
U22G A59G	76.4 nM
U22G C40G	6.42 nM
U22G C40U	82.8 nM
G16U	5.88 nM
G16A	5.27 nM
G16C	4.81 nM
G20U A46G	47.1 nM
U22G A52C	6.52 nM
U22G A52U	17.5 nM
U22G A52G	4.99 nM
G16A U23G	6.04 nM
C17G A31G	5.92 nM
C17G G34A	8.48 nM
U22G C35G	6.38 nM
U22G C35U	11.6 nM
U22G C35A	7.18 nM
G20U C57U	7.84 nM
C17G C57U	5.45 nM

Variant	Kd
G18A U29G	5.68 nM
C17G A67G	5.71 nM
U22G G58U	10.5 nM
U22G G55A	8.23 nM
U22G G55U	7.97 nM
U22G G55C	7.26 nM
U22G A43G	22.8 nM
U22G A43U	56.4 nM
U22G C38U	8.32 nM
A21U A67G	5.54 nM
G18A G20U	8.6 nM
A19G G64A	6.54 nM
U22G C36A	10.1 nM
U22G C36G	7.35 nM
U22G C36U	6.89 nM
U22G G44U	17.2 nM
U22G G44A	17.5 nM
G16A U29G	5.1 nM
G16U G54A	16.2 nM
G16U A19G	6.97 nM
G16U A19U	5.21 nM
G16U C17U	6.11 nM
G16U C17G	5.95 nM
C17U	4.56 nM

Variant	Kd
C17A	4.3 nM
C17G	5.02 nM
A19U A21U	6.8 nM
C17G U22G	4.82 nM
C17G U22C	5.02 nM
A21G G64A	9.49 nM
A19G U22C	4.25 nM
A19G U22G	5.7 nM
A19G U28C	9.82 nM
U22G A46U	33 nM
U22G A46G	35.8 nM
A19U	5.02 nM
A19C	4.44 nM
A19G	5.18 nM
G20A U22G	5.27 nM
U22G G34U	5.88 nM
U22G G34A	8.31 nM
C17G G30A	3.42 nM
U22C U29G	5.29 nM
C17G U47G	4.63 nM
U22G A67U	7.3 nM
U22G A67G	5.48 nM
A21U A24G	5 nM
U22G C53A	4.91 nM

Variant	Kd
U22G C53U	4.04 nM
G20A A21G	7.05 nM
G20U A31G	8.41 nM
G16U A67G	5.58 nM
G16U A67U	10.1 nM
A19G A52G	5.06 nM
A19G A52U	19.5 nM
U22G G65A	5.12 nM
A15U C17G	7.12 nM
C17U A31G	5.15 nM
A19G A31U	5.3 nM
A19G A31G	6.72 nM
U22C C57U	2.92 nM
G18A U22G	6 nM
A19U A24G	5.61 nM
G20A A24G	6.46 nM
G20A U41G	5.24 nM
G20A U23G	5.94 nM
U22G G62U	10.4 nM
U22G G62A	18.2 nM
C17G A39G	8.44 nM
A15G G16U	5.48 nM
A15G G16A	8.29 nM
A15G U41G	5.7 nM

Variant	Kd
A19U U29G	5.71 nM
C17U G64A	11.1 nM
G20A U29G	4.98 nM
U22G G63C	39.6 nM
U22G G63A	14.9 nM
U22G G63U	14 nM
C17G G65U	7.17 nM
G16U U61A	33.3 nM
G16U U61C	77.5 nM
A15U U60C	10.7 nM
A15G U23G	5.24 nM
C17U U41G	5.63 nM
A19G A67G	5.94 nM
A19G A67U	5.89 nM
G16A U41G	6.55 nM
A19G G65A	6.12 nM
A19G G65U	7.38 nM
A19G A43G	8.78 nM
A19G C35U	7.42 nM
A15U A24G	6.86 nM
G20U A39G	10.9 nM
G20U	6.04 nM
G20A	5.25 nM
G20C	5.82 nM

Variant	Kd
G20U U29G	6.19 nM
G16A A24G	6.88 nM
G16U A24G	7.15 nM
A15U A19G	9.2 nM
C17U A19G	7.29 nM
A19G G20A	6.4 nM
A19G G20U	6.34 nM
U22G C33G	6.1 nM
U22G C33U	5.57 nM
A15U U22G	6.74 nM
C17G C40G	5.54 nM
G18A A19C	6.3 nM
G18A A19G	5.36 nM
G20U U28C	9.17 nM
C17G A19U	7.26 nM
C17G A19G	5.02 nM
A15G U22G	5.78 nM
A19G G30A	4.57 nM
G16A C17G	6.2 nM
A15U U29A	5.96 nM
A15U U29G	6.83 nM
C17G U41G	4.85 nM
A19U U23G	6.66 nM
C17G A21G	6.68 nM

Variant	Kd
G16U G30A	4.95 nM
A19G U29C	6.11 nM
A19G U29G	5.87 nM
A19G U29A	3.96 nM
G16U C57U	8.22 nM
C17A U23G	5.06 nM
A19G G54A	15.1 nM
U22G C66A	4.13 nM
U22G C66U	5.67 nM
G16U G65U	7.8 nM
G18C	6.13 nM
G18U	5.57 nM
G18A	4.61 nM
A19G U61A	24.3 nM
A15U U23G	5.84 nM
A21U C25G	6.57 nM
G18U U23G	6.43 nM
U22C U41G	5.5 nM
C17G A43G	9.66 nM
A21G A24G	6.42 nM
U22G A39U	29.7 nM
U22G A39G	8.32 nM
G16A G20U	7.98 nM
G16U U29C	6.55 nM

Variant	Kd
G16U U29G	6.38 nM
A19G A24U	7.26 nM
A19G A24G	6.18 nM
C17U A24G	5.54 nM
G16U C66U	5.92 nM
G20U G64A	9.36 nM
G16U G63A	15.2 nM
C17U U29G	5.35 nM
C17U U22G	4.67 nM
G16U G55U	8.69 nM
G16U G55A	7.53 nM
U22C A24G	6.97 nM
U22G C49U	24.7 nM
A19G G26A	4.12 nM
A19U A52U	22.1 nM
G16U G42A	36.6 nM
G20U A24G	6.87 nM
G16U G20U	7.39 nM
G16U G56A	13.2 nM
G18A G26A	6.84 nM
G18A U23G	4.95 nM
A19G U23G	6.11 nM
G16U U23G	5.85 nM
A21U U29G	5.33 nM

Variant	Kd
U22G C57U	6.19 nM
C17U U23G	4.95 nM
G18U U22G	6.85 nM
A19G G55A	7.92 nM
A19G G55U	10.6 nM
G20U A59G	19.9 nM
C17U A43G	20.5 nM
U22G C51U	7.12 nM
U22G C51A	8.46 nM
U22G G32U	4.59 nM
U22G G32A	4.39 nM
C17G C38U	7.29 nM
G16U G18A	7.17 nM
A21G U28C	6.03 nM
G16U U41C	76.2 nM
G16U U41G	6.39 nM
C17U G34A	5.49 nM
U22A	5.46 nM
U22G	4.92 nM
U22C	4.53 nM
U22G C37G	7.01 nM
U22G C37U	12.7 nM
U22G C37A	14.6 nM
U22G A31U	5.65 nM

Variant	Kd
U22G A31G	6.63 nM
G20U G65U	7.46 nM
U22G C27G	8.09 nM
U22G C27U	4.34 nM
A21U U41G	5.38 nM
A19G G63A	19.1 nM
A19G G63U	14.8 nM
U22G G26U	4.84 nM
U22G G26A	5.64 nM
C17G C36U	9.05 nM
A21G U23G	6.71 nM
U22G G30U	6.56 nM
U22G G30A	5.32 nM
C17G C25U	5.39 nM
C17G C25G	4.76 nM
A19G U41G	6.27 nM
A19G U41C	92.4 nM
U22G G42A	49.8 nM
G16U U22G	6.64 nM
G20U G54A	20.1 nM
A21U U22G	5.31 nM
U22A A24G	7.66 nM
